How the values were obtained:
[1] = biological target: T1, NAD-dependent protein deacetylase sirtuin-1 (Homo sapiens, UniProt Q96EB6); test: Inhibition of human recombinant SIRT1 using Fluor de Lys-SIRT as substrate incubated for 60 mins prior to substrate addition measured after 60 mins by fluorimetric analysis
T1 sequence (Q96EB6 whole entry): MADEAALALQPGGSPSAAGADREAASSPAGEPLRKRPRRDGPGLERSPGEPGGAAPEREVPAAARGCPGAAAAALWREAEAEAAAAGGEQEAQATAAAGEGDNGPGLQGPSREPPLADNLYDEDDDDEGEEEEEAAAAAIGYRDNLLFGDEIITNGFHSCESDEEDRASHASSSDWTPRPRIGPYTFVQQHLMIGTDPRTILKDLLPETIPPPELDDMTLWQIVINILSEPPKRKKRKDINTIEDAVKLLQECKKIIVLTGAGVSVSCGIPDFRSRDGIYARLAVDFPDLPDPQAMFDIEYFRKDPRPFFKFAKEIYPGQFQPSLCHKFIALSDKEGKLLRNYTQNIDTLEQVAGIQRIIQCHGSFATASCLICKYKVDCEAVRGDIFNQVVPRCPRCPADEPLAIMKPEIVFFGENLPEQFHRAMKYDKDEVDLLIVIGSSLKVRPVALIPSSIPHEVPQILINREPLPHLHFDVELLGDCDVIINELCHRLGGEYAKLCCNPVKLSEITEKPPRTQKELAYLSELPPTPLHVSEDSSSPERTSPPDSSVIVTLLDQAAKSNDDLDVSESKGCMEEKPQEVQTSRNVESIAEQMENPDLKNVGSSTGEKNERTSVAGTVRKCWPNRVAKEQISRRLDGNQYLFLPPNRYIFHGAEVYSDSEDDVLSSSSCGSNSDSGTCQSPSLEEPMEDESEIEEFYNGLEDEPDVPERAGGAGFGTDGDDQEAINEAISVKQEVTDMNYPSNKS
Procedure, shortened: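 Human recombinant SIRT1 run the same way: 60 min at 37 °C with 1 mM NAD⁺ and serial compound dilutions, then 25 μM Fluor de Lys-SIRT substrate for 60 min. Stopped with nicotinamide-containing Developer II and read 45 min later at ex 360/em 460 nm. IC₅₀ from logit regression of % inhibition vs control; means of ≥3 experiments.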

[2] = biological target: T2, NAD-dependent protein deacetylase sirtuin-2 (Homo sapiens, UniProt Q8IXJ6); test: Inhibition of human recombinant SIRT2 using Fluor de Lys-SIRT as substrate incubated for 60 mins prior to substrate addition measured after 60 mins by fluorimetric analysis
T2 sequence (Q8IXJ6 whole entry): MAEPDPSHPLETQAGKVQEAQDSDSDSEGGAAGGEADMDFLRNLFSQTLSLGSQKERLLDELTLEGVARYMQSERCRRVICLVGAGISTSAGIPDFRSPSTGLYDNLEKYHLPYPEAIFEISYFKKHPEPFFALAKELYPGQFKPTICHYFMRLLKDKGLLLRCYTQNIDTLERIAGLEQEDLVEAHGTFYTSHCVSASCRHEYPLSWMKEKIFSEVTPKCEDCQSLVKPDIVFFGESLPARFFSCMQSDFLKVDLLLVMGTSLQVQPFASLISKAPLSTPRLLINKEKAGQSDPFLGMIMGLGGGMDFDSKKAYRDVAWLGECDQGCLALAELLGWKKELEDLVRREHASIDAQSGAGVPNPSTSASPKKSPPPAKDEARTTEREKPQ
Procedure, shortened: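 Human recombinant SIRT2 preincubated with 1 mM NAD⁺ and serial compound dilutions for 60 min at 37 °C, then 25 μM Fluor de Lys-SIRT substrate added. Reaction stopped at 60 min with Developer II containing nicotinamide. Fluorescence read 45 min later at ex 360/em 460 nm. % inhibition taken against control wells. IC₅₀ obtained by regression of log[Inh] vs logit % inhibition; means of ≥3 experiments.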

[3] = biological target: T3, NAD-dependent protein deacetylase sirtuin-3, mitochondrial (Homo sapiens, UniProt Q9NTG7); test: Inhibition of human recombinant SIRT3 using Fluor de Lys-SIRT as substrate incubated for 60 mins prior to substrate addition measured after 60 mins by fluorimetric analysis
T3 sequence (Q9NTG7 whole entry): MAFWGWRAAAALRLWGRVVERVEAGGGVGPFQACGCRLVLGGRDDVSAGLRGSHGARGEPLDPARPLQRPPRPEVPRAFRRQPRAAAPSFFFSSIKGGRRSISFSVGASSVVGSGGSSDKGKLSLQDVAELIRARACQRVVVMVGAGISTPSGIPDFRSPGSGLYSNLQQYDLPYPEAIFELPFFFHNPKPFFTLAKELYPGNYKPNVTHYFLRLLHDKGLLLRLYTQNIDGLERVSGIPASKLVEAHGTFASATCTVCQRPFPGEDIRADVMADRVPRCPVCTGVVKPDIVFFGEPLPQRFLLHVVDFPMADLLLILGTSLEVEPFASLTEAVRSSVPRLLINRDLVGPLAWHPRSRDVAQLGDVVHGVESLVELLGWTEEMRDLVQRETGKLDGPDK

IC50 [1] [µM]	IC50 [2] [µM]	IC50 [3] [µM]	Compound
> 100	1.5	–	NC(=O)c1ccccc1Nc1cccc(OCCc2ccccc2Cl)c1
> 300	30	–	CC(C)COc1cccc(Nc2ccccc2C(N)=O)c1
–	93	–	N#Cc1ccc(Nc2ccccc2C(N)=O)cc1
> 100	> 300	–	CN(C(=O)c1ccccc1)c1ccc(Nc2ccccc2C(N)=O)cc1
> 300	4.3	–	NC(=O)c1ccccc1Nc1cccc(OCCCc2ccccc2)c1
> 100	> 100	–	NC(=O)c1ccccc1Nc1ccc(-c2ccccc2)cc1
> 100	40	–	CN(Cc1ccccc1)C(=O)c1cccc(Nc2ccccc2C(N)=O)c1
56	> 100	–	NC(=O)c1ccccc1Nc1ccc(Cl)cc1
> 300	54	–	NC(=O)c1ccccc1Nc1cccc(OCc2ccccc2)c1
> 100	> 100	–	NC(=O)c1ccccc1Nc1cccc(C(=O)O)c1
> 100	1.1	–	NC(=O)c1ccccc1Nc1cccc(OCCc2ccccc2Br)c1
–	100	–	NC(=O)c1ccccc1Nc1cccc(C(F)(F)F)c1
> 100	25	–	NC(=O)c1ccccc1Nc1ccc(NC(=O)C2CCCCC2)cc1
> 100	39	–	NC(=O)c1ccccc1Nc1cccc(C(=O)NCc2ccccc2)c1
> 100	60	–	Cc1ccc(Nc2ccccc2C(N)=O)cc1
–	72	–	Cc1cccc(Nc2ccccc2C(N)=O)c1
–	> 100	–	NC(=O)c1ccccc1Sc1ccccc1
> 100	74	–	NC(=O)c1ccccc1Nc1cccc(NC(=O)Cc2ccccc2)c1
> 100	38	–	NC(=O)c1ccccc1Nc1ccc(NC(=O)c2cccnc2)cc1
> 100	69	–	CN(C(=O)c1ccc(Nc2ccccc2C(N)=O)cc1)c1ccccc1
> 100	53	–	NC(=O)c1ccccc1Nc1ccc(NC(=O)C2CCNCC2)cc1
> 100	0.83	–	NC(=O)c1ccccc1Nc1cccc(OCCc2ccc(Cl)cc2)c1
75	> 100	–	CN(c1ccccc1)c1ccccc1C(N)=O
–	> 100	–	NC(=O)c1ccccc1Nc1cccc(CCO)c1
> 100	2	–	NC(=O)c1ccccc1Nc1cccc(OCCc2cccc(Cl)c2)c1

IC50 [1] [µM]	IC50 [2] [µM]	IC50 [3] [µM]	Compound
> 100	2.1	–	NC(=O)c1ccccc1Nc1cccc(OCCc2cccc(C(F)(F)F)c2)c1
> 100	> 100	–	CN(C(=O)Cc1ccccc1)c1cccc(Nc2ccccc2C(N)=O)c1
210	24	–	NC(=O)c1ccccc1Nc1cccc(OCC2CCCCC2)c1
> 100	> 300	–	NC(=O)c1ccccc1Nc1ccc(/C=C/c2ccccc2)cc1
> 100	1.4	–	NC(=O)c1ccccc1Nc1cccc(OCCc2ccc(C(F)(F)F)cc2)c1
> 100	1.6	–	Cc1ccc(CCOc2cccc(Nc3ccccc3C(N)=O)c2)cc1
> 100	57	–	NC(=O)c1ccccc1Nc1cccc(NC(=O)c2ccccc2)c1
> 100	23	–	NC(=O)c1ccccc1Nc1ccc(C(=O)Nc2ccccc2)cc1
> 100	2.7	–	NC(=O)c1ccccc1Nc1cccc(OCCc2ccc(F)cc2)c1
–	32	–	COC(=O)/C=C/c1cccc(Nc2ccccc2C(N)=O)c1
> 100	> 100	–	CN(C(=O)c1ccccc1)c1cccc(Nc2ccccc2C(N)=O)c1
> 100	> 100	–	COC(=O)c1cccc(Nc2ccccc2C(N)=O)c1
> 100	> 100	–	NC(=O)c1ccccc1Oc1ccccc1
> 100	> 100	–	NC(=O)c1ccccc1Nc1ccc2ccccc2c1
> 100	1.8	–	Cc1cccc(CCOc2cccc(Nc3ccccc3C(N)=O)c2)c1
> 100	> 100	–	NC(=O)c1ccccc1Nc1ccc(NC(=O)c2ccncc2)cc1
> 100	80	–	COc1ccc(Nc2ccccc2C(N)=O)cc1
–	25	–	NC(=O)c1ccccc1Nc1cccc(Oc2ccccc2)c1
> 100	> 100	–	CN(C(=O)c1cccc(Nc2ccccc2C(N)=O)c1)c1ccccc1
> 100	3.1	–	NC(=O)c1ccccc1Nc1cccc(OCCc2ccccc2C(F)(F)F)c1
> 100	> 100	–	CN(C)C(=O)c1ccccc1Nc1ccccc1
–	> 100	–	NC(=O)c1ccccc1NCc1ccccc1
> 100	> 100	–	NC(=O)c1ccccc1Nc1ccc(NC(=O)c2ccccn2)cc1
> 100	77	–	CC(=O)Nc1ccc(Nc2ccccc2C(N)=O)cc1
–	69	–	NC(=O)c1ccccc1Nc1ccc(C(F)(F)F)cc1

IC50 [1] [µM]	IC50 [2] [µM]	IC50 [3] [µM]	Compound
–	33	–	NC(=O)c1ccccc1Nc1cccc(-c2ccccc2)c1
> 100	17	–	NC(=O)c1ccccc1Nc1ccc(NC(=O)c2ccccc2)cc1
–	93	–	COC(=O)CCc1cccc(Nc2ccccc2C(N)=O)c1
> 100	> 100	–	CC(C)C(=O)Nc1ccc(Nc2ccccc2C(N)=O)cc1
> 100	1.8	–	Cc1ccccc1CCOc1cccc(Nc2ccccc2C(N)=O)c1
–	> 100	–	NC(=O)c1ccccc1Nc1ccccc1 [ANILINOBENZAMIDE]
> 100	3.4	–	NC(=O)c1ccccc1Nc1cccc(OCCc2cccc(Br)c2)c1
68	> 100	–	O=C(O)c1ccccc1Nc1ccccc1 [FENAMIC ACID]
–	> 100	–	NC(=O)c1ccccc1Nc1cccc(CO)c1
–	> 100	–	NC(=O)c1ccccc1Nc1cccc(/C=C/C(=O)O)c1
> 100	> 100	–	NC(=O)c1ccccc1Nc1ccc(Oc2ccccc2)cc1
93	> 100	–	NC(=O)c1ccccc1Nc1cccc(CCC(=O)O)c1
> 100	1.2	–	NC(=O)c1ccccc1Nc1cccc(OCCc2ccc(Br)cc2)c1
> 100	0.57	> 300	NC(=O)c1ccccc1Nc1cccc(OCCc2cccc(F)c2)c1
–	> 100	–	CSc1ccc(Nc2ccccc2C(N)=O)cc1
> 100	88	–	NC(=O)c1ccccc1Nc1ccc(CCc2ccccc2)cc1
–	> 100	–	CC(C)(C)c1ccc(Nc2ccccc2C(N)=O)cc1
> 100	2	–	NC(=O)c1ccccc1Nc1cccc(OCCc2ccccc2F)c1
> 100	20	–	NC(=O)c1ccccc1Nc1ccc(/C=C\c2ccccc2)cc1
> 100	> 100	–	CNC(=O)c1ccccc1Nc1ccccc1
> 100	83	–	NC(=O)c1ccccc1Nc1cccc(C(=O)Nc2ccccc2)c1
–	> 100	–	NC(=O)c1ccccc1Nc1ccc(C(=O)O)cc1
> 100	83	–	COC(=O)c1ccc(Nc2ccccc2C(N)=O)cc1

Source: ChEMBL document CHEMBL2150931, “Design, synthesis, and biological activity of a novel series of human sirtuin-2-selective inhibitors” (J Med Chem, 2012)
